Test results taken from ChEMBL document CHEMBL4513216, “Probing the Open Global Health Chemical Diversity Library for Multistage-Active Starting Points for Next-Generation Antimalarials” (ACS Infect Dis, 2020).

assay: Toxicity liver stage against HepG2, at 10uM; type: cell-based; set-up: test concentration 10 uM, cell line HepG2-A16-CD81EGFP; settings: human, HepG2-A16-CD81EGFP cells; read-out: INHIBITION
Outline: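 Uninfected HepG2-A16-CD81EGFP cells, 3 × 10^3 per well, 1536-well, plated on prespotted compound at 10 μM final, parasite-free screening media added to match infected plates; puromycin 10 μM positive, DMSO 0.5% negative; run in parallel with 48 h PbLuc assay at 37 °C, 5% CO2; viability by CellTiter-Glo luminescence, normalized to controls.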

| Structure (SMILES) | cytotoxicity at 10 µM |
| --- | --- |
| CN(C)S(=O)(=O)N1CCC2(COCc3cnc(-c4ccccc4)nc32)C1 (stereo not given) | -13.6% |
| CCc1cccc(OCC(=O)N2CCCC(n3cncn3)C2)c1 (stereo not given) | -7.62% |
| O=C(CC1CCCC1)N1C[C@@H]2CCN(c3cccnc3)C[C@@H]2C1 | 4.24% |
| COC[C@]1(O)CCN(C2CCN(c3ccc(F)c(F)c3)CC2)CC1(C)C | -3.85% |
| CCCN1CCC(N2CCN(c3cc(C)nc(C)c3)CC2)CC1 | -11.2% |
| CN(C)CC(=O)N1CCc2ncnc(-c3ccoc3)c2CC1 | -7.36% |
| CN1CCCC(Cc2cc(N(C)C)ncn2)C1 (stereo not given) | 11.1% |
| COc1ccc(C)cc1CC(=O)Nc1cc(C)n[nH]1 | 0.503% |
| Cc1nc(CN2C(=O)C[C@H]3[C@H]2CCN3C2CCOCC2)cs1 | -7.87% |
| COc1cccc(CNCc2ccccc2Cl)c1O | -13.2% |
| c1coc(CNCC2Cn3nncc3CO2)c1 (stereo not given) | -92.5% |
| COCC(=O)N1CCCCC1c1nc(N(C)C)ncc1-c1cc(C)no1 (stereo not given) | 5.93% |
| Cc1ccc(S(=O)(=O)NCCc2nnc[nH]2)c2cccnc12 | -5.93% |
| CCc1nc(C2CCCN(C(=O)NC3CC3)C2)no1 (stereo not given) | -15.3% |
| CC(CNC(=O)c1cc(N2CCNC2=O)ccc1F)c1ccccc1 (stereo not given) | -2.1% |
| CCCS(=O)(=O)CC(=O)Nc1cc(CC(C)(C)C)n[nH]1 | 2.43% |
| COc1ccccc1CNC(=O)Cn1ncc2c1c(C)nn2C | 10.6% |
| O=c1c2c[nH]c(N3CCOCC3)nc-2cn1Cc1cccc(F)c1 | -2.72% |
| Cc1ccc(CN2CCCC3(CCN(S(=O)(=O)N(C)C)C3)C2)o1 (stereo not given) | 7.49% |
| Cc1nn(C)c(Cl)c1CNCc1cccnc1N1CCCCC1 | -145% |
| COC1(CNC(=O)c2ccc3nsnc3c2)CCSC1 (stereo not given) | -1.36% |
| CC(C)(C)c1n[nH]c(C2CN(C(=O)c3ccsc3)CCO2)n1 (stereo not given) | -12.3% |

| Structure (SMILES) | cytotoxicity at 10 µM |
| --- | --- |
| Cc1nccc([C@H]2C[C@@H]3CCN(Cc4ccco4)C[C@H]3O2)n1 | -1.03% |
| c1cncc(C2COC3(CCN(CC4CC4)CC3)C2)c1 (stereo not given) | -14.9% |
| O=C(NC1CCCC1)c1cc(C2CCCNC2)n[nH]1 (stereo not given) | 5.27% |
| Cc1ccc(CNC(=O)N2CCN(C(C)c3cccnc3)CC2)cn1 (stereo not given) | -2.11% |
| Cn1nccc1CNC(=O)NC1CCN(c2ncccc2Cl)C1 (stereo not given) | 4.37% |
| CCOCC1CCN(C(=O)Nc2ccc3c(c2)CCCO3)C1 (stereo not given) | 10.6% |
| CC1CN(c2ncnc3cccc(F)c23)CCO1 (stereo not given) | 16.1% |
| COCc1nc(CNc2cc(C)nc(N3CCCCC3)n2)no1 | 9.84% |
| CC(Cn1cccn1)NCCCc1nc(-c2cccs2)no1 (stereo not given) | -9.8% |
| O=C(Cc1ccccc1Cl)NCCN1CCC(c2cccs2)CC1 | 6.93% |
| CN(C)CCOc1ccc(CNC(=O)c2cccc3[nH]ncc23)cc1 | 7.99% |
| Cc1noc(C(C)C)c1C(=O)NCc1ccc2c(c1)OCCO2 | 3.24% |
| CCN(Cc1noc(C)n1)C(=O)C(c1cccc(C)c1)N(C)C (stereo not given) | -1.34% |
| Cc1nccn1-c1cncc(C2CCCN2Cc2cccnc2)n1 (stereo not given) | -20.4% |
| COC(=O)Cn1ccc(=O)c2ccc(OC)cc21 | -20.7% |
| Cc1nc2ccccc2nc1CN1CCCC(Cn2cncn2)C1 (stereo not given) | -4.57% |
| Cc1nn(C)c(C)c1C1CCCN1C(=O)c1ccc(N(C)C)nn1 (stereo not given) | -10.6% |
| CN(C)CCN1CCO[C@H]2CN(C(=O)N(C)C)C[C@H]21 | 0.657% |
| CCc1cc(NC2CCN(CC(N)=O)CC2)nc(N2CCCCC2)n1 | -4.75% |
| CN(C)CCCn1cnc2cc(NC(=O)c3n[nH]c4c3CCC4)ccc21 | -5.3% |
| CNC(=O)c1cc2c(nc1N(C)C)CCN(S(=O)(=O)C1CC1)CC2 | 0.118% |
| CNC(=O)[C@@]12CCCN(c3ncccn3)[C@@H]1CN(C(=O)NC(C)C)C2 | 0.614% |

| Structure (SMILES) | cytotoxicity at 10 µM |
| --- | --- |
| CCCS(=O)(=O)N(C)C(=O)CCc1ccccc1 | 4.83% |
| CC(C)C(=O)N1CCC(C)(c2cc[nH]n2)CC1 | 1.96% |
| Cc1nnc(N2CCC(CN(C)C(C)C)CC2)c(C#N)c1C | 3.63% |
| Cn1ncc2c(NC3CCC3)nc(-c3ccncc3)nc21 | 16.7% |
| CCn1cc(-c2cc(C(F)(F)F)nn2CCC#N)cn1 | 3.93% |
| COCCCn1ccc(NC2CCOCC2)n1 | 3.31% |
| O=C(NC[C@H]1OC[C@@H](NC2CCC(F)(F)CC2)[C@@H]1O)C1CC1 | -1.39% |
| COc1cc(C)cc(OC)c1C(C(=O)O)N(C)Cc1c(C)nn(C)c1C (stereo not given) | 7.34% |
| CNC(=O)c1ccc(C2CN(CC(=O)N(C)C)CCO2)nc1 (stereo not given) | 7.15% |
| COc1ccccc1C(=O)N1Cc2cc(C)ccc2OCC1CN(C)C (stereo not given) | 5.2% |
| CC(=O)N1CCCN(C(C)c2ccc(Br)cc2)CC1 (stereo not given) | 7.89% |
| COc1c(CNC2CCN(C(C)(C)C)CC2)c(C(C)C)nn1C | -10.9% |
| CC(C)NC(=O)CNC(=O)N1CCc2c([nH]c3ccc(Cl)cc23)C1 | 7.15% |
| O=C(NCc1ccco1)[C@@]12CCO[C@@H]1CCN(CCN1CCCC1)C2 | -3.47% |
| Cc1cc(C)n(C2CCCN(C(=O)c3csc(C4CC4)n3)C2)n1 (stereo not given) | -2.51% |
| Cn1cc(C(=O)N2CCC(c3cc(CCO)n(C)n3)C2)cn1 (stereo not given) | -0.0959% |
| O=C(c1scc2c1OCCO2)N1CCOC(CCc2ccccc2)C1 (stereo not given) | 10.5% |
| Cc1ccc(SC2CCCC2)c(C(=O)NCCc2n[nH]c(=O)[nH]2)c1 | -45.3% |
| COCc1noc(CCNC(=O)c2ccc(C3CCCO3)s2)n1 (stereo not given) | 3.19% |
| COc1ccc(S(=O)(=O)NCC(c2cccn2C)N(C)C)c(C)c1 (stereo not given) | 7.78% |
| CCCc1nc(NCCCO)c2c(n1)c(C)nn2CC | 2.55% |
| Cn1nc(C(=O)N2CCC(Oc3ccc(C#N)cn3)CC2)ccc1=O | -3.33% |

| Structure (SMILES) | cytotoxicity at 10 µM |
| --- | --- |
| O=C(c1cnc(-c2cccnc2)nc1)N1CCC(c2ccncc2)CC1 | -13.7% |
| CC(C)OCCC(=O)Nc1c(-c2ccc(F)cc2)ncn1C | -3.41% |
| CCCSc1ncc(Cl)c(C(=O)NC(CCSC)C(=O)O)n1 (stereo not given) | -6.44% |
| CCNC(=O)N1CCC(Nc2nccc(NCC)n2)CC1 | -3.6% |
| CCc1ccc(CNC[C@H]2C[C@@H](CO)N(C)[C@H]2c2ccccc2F)o1 | -3.09% |
| CCS(=O)(=O)N1CC[C@@H]2[C@@H](CCC(=O)N2CCc2ccccc2)C1 | 0.86% |
| CC(NCc1c(C(C)C)nn(C)c1N1CCOCC1)C(=O)N(C)C (stereo not given) | -10.7% |
| Cc1noc(C)c1CN1C[C@H]2CN(Cc3cccc(F)c3)C[C@H]2C1 | -114% |
| c1nc2c(c(C3CCOC3)n1)CCN(Cc1ccoc1)CC2 (stereo not given) | 7.01% |
| O=C(NC[C@@H]1CCCO1)c1ccc(S(=O)(=O)N[C@@H]2CCNC2)cc1 | -42.2% |
| Cc1cccc(S(=O)(=O)N2C[C@@H]3C[C@@H](c4nc(C)no4)O[C@@H]3C2)c1 | -1.05% |
| COc1ccc(N(C(=O)c2ccccn2)C(C)C)cc1F | -1.26% |
| Cc1nc(C)c(C(=O)N2CCCC(C(=O)c3nccn3C)C2)s1 (stereo not given) | 2.3% |
| CCN(CC)CCNS(=O)(=O)c1cccc(CSC)c1 | -7.99% |
| O=C1COC2(CCN(C(=O)c3ccco3)CC2)CN1Cc1ccccn1 | 6.45% |
| O=C(NCCn1nc2ccccn2c1=O)c1sccc1-c1ccccc1 | -12.7% |
| CN(C)C(CNC(=O)OCC(F)(F)F)c1ccsc1 (stereo not given) | -44.4% |
| COCC(=O)N1CCC2(CCC2NS(=O)(=O)c2ccccc2)CC1 (stereo not given) | 0.073% |
| O=C(NCCNc1ncccn1)C1CC(=O)N(CC(F)(F)F)C1 (stereo not given) | -9.02% |
| C[C@@H]1CN(C(=O)C2CCS(=O)(=O)CC2)C[C@@]1(O)C1CC1 | 3.99% |
| Cc1ccc(-c2nc(CCNC(=O)NCC(C)(C)C(N)=O)co2)cc1 | -10.1% |
| Cn1cc(Br)c(=O)c(NS(=O)(=O)c2ccc(F)cc2)c1 | -8.87% |

| Structure (SMILES) | cytotoxicity at 10 µM |
| --- | --- |
| COc1ccccc1CNC(=O)CNCCn1cc(C)cn1 | -1.9% |
| C/N=C1/c2cc3cc(OC)ccc3n2CCN1Cc1ccccc1 | 69.7% |
| O=C(C1CCC1)N1C[C@H]2CC[C@@H](C1)N(S(=O)(=O)c1ccccc1)C2 | -10% |
| CN1C(=N)NC(=O)/C1=C\c1ccc(-c2ccc(F)cc2)o1 | 13.5% |
| CCCn1cc(NC(=O)c2ccc(S(C)(=O)=O)cc2)ccc1=O | -13.1% |
| Cc1cc(NC(=O)Cn2nc(C)c(C#N)c2N)ccc1Br | -6.58% |
| CN1C[C@@H](N)C[C@H]1c1nc(-c2ccc3c(c2)OCO3)no1 | -3.75% |
| c1ccc2c(Cc3nnc([C@H]4CCN(C5CCC5)C4)o3)c[nH]c2c1 | -0.0653% |
| Cc1cnn(CC(=O)N2CCC3(CCC(=O)N(CCCO)C3)CC2)c1 | -9.44% |
| CC1CCCN(c2ccccc2OCC(=O)NC2CC2)C1 (stereo not given) | 10.1% |
| CSc1cccc(NC(=O)Nc2c(O)oc3ccccc3c2=O)c1 | 4.45% |
| COC(=O)CN1CCC(C(F)(F)F)CC1 | 8.12% |
| CNS(=O)(=O)c1ccc(CN2CCCN(Cc3ccncc3)CC2)cc1 | 7.06% |
| Cc1cnc(N2CCOCC3(CCN(c4ccccn4)C3)C2)nc1 (stereo not given) | 6.85% |
| Fc1ccc(-c2cnc(CN3CCn4c(nnc4C4CC4)C3)o2)cc1 | -13.4% |
| CCOc1ccc(S(=O)(=O)N(C)Cc2cnn(CC)c2)cc1 | 11.6% |
| CC(=O)N1CCc2c(nc(N(C)C)nc2N(C)CCCC2CCCO2)C1 (stereo not given) | 7.92% |
| Cc1cc(CN(Cc2ccccc2)CC(O)c2cccs2)on1 (stereo not given) | 5.29% |
| c1cnc(N2CCCC(c3cc4cccnc4[nH]3)C2)nc1 (stereo not given) | -9.42% |
| CN(CCCc1cnn(C)c1)C(=O)C1CCC(=O)N(C2CCCC2)C1 (stereo not given) | 5.89% |
| CCn1nc(C)cc1C(=O)N1CCOc2cc(C)ccc21 | 10.5% |
| Cc1nnc(C2CCN(C(=O)c3ccc4[nH]ccc4c3)CC2)s1 | 15% |
